Activity calls are given as the source filed them. No cut-off for these calls is given here.
What was measured:
[1] = Inhibition of colony formation in rat 9LSF cells after 24 hrs by crystal violet staining; type: functional; details: read-out: LD50 (the source's name)
In short: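 9LSF rat gliosarcoma cells exposed for 24 hours at 1 nM, 3 nM, 10 nM, 30 nM, 100 nM, 1 μM or 10 μM. Then trypsinized, counted, seeded in triplicate and incubated at 37°C until colonies exceeded 50 cells. Flasks with fewer than 50,000 cells got 50,000 lethally irradiated A549 feeder cells first. Colonies fixed, crystal violet-stained and counted. LD50 from four-parameter logistic fit, mean ± SEM of 3 independent experiments.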

[2] = Cell cycle arrest in rat 9LSF cells assessed as accumulation at G2/M phase at 50 nM after 24 hrs by propidium iodide based flow cytometry; type: functional
In short: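 9LSF rat gliosarcoma cells were exposed to 50 nM compound for 24 h alongside untreated controls. Cells were then trypsinized, counted, rinsed in PBS and fixed in ice-cold 70% EtOH/PBS at 10⁶ cells/mL, then held at 4°C. For analysis, 10⁶ cells were pelleted, rinsed three times in PBS and resuspended in 1 mL PBS with 1 µL PI (12.5 mg/mL stock in DMSO). The G2/M fraction was read by flow cytometry.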

COc1ccc(-c2n[nH]nc2-c2cc(OC)c(OC)c(OC)c2)cc1O
CC50 [1]: 7.5 nM | Activity [2]: Active

— ChEMBL document CHEMBL3739417, “Synthesis and biological evaluation of novel 4,5-disubstituted 2H-1,2,3-triazoles as cis-constrained analogues of combretastatin A-4” (2015)
